Source: ChEMBL document CHEMBL4312030, “Synthesis, biological evaluation, and docking study of indole aryl sulfonamides as aromatase inhibitors” (Eur J Med Chem, 2020)
The source made the active and inactive calls. The rule behind the calls is not given here.

Legend:
MCF7 [1] = assay: Cytotoxicity against human MCF7 cells assessed as cell metabolic activity at 10 uM after 48 hrs by MTT assay relative to control; format: functional
In short: (§1)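 MCF7 cells in DMEM high glucose with 10% FBS, 1% pen/strep, seeded 1x10⁴/well, adhered 24 h, then treated 0-250 µM for 24, 48 or 72 h. MTT (1 mg/ml, 1:10 in fresh medium) 4 h at 37°C, 5% CO₂; formazan dissolved in DMSO, OD 540 nm. Expressed as % of DMSO-treated cells (final DMSO <0.2%); three experiments in triplicate (n=9).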

MCF7 [2] = assay: Cytotoxicity against human MCF7 cells assessed as LDH release up to 250 uM after 24 hrs by CytoTox 96 Non-Radioactive assay relative to control; format: functional
In short: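 MCF7 cells (DMEM high glucose, 10% FBS, 1% pen/strep) seeded 1x10⁴/well, adhered 24 h, then exposed to 0-250 µM for 24 h. Supernatants centrifuged 450xg 4 min; LDH measured by 30-min coupled INT-to-formazan reaction, absorbance 490 and 690 nm. %LDH released = [(A490–B690)/(C–B)]×100, C = positive control cell lysate.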

Aromatase [3] = molecular target: T1, Aromatase (Homo sapiens, UniProt P11511); assay: Inhibition of recombinant human aromatase at 1 uM preincubated for 10 mins followed by substrate and beta-NADP+ addition and measured for 60 mins by fluorimetric assay relative to letrozole; settings: 1 h
T1 sequence (P11511 whole entry): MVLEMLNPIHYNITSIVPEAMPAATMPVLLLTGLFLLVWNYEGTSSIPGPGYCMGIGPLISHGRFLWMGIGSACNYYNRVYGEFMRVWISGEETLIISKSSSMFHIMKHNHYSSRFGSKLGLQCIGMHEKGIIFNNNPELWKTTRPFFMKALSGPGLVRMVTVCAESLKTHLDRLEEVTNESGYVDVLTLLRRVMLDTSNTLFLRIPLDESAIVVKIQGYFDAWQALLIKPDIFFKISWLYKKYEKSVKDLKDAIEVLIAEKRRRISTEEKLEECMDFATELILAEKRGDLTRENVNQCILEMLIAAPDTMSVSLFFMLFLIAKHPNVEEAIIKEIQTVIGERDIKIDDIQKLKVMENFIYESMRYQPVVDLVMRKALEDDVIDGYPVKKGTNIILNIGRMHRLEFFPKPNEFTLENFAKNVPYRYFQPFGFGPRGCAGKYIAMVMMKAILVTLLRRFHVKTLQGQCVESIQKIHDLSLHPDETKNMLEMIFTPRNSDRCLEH
In short: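 Fluorimetric kit assay with recombinant human aromatase plus NADPH generating system; compounds at 1 µM final (from 5X in ACN; solvent 0.5% ACN), preincubated 10 min at 37°C.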

MCF7 [4] = assay: Cytotoxicity against human MCF7 cells assessed as cell metabolic activity after 24 hrs by MTT assay relative to control; format: functional; in short: as §1
Aromatase [5] = molecular target: T1, Aromatase; assay: Inhibition of recombinant human aromatase preincubated for 10 mins followed by substrate and beta-NADP+ addition and measured for 60 mins by fluorimetric assay
In short: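 Recombinant human aromatase with NADPH generating system, preincubated 10 min at 37°C with inhibitor at 0.01-100 µM final (5X stocks 0.05-500 µM in ACN). Fluorogenic substrate/β-NADP+ added; fluorescence Ex/Em 488/527 nm kinetic 60 min. IC50 from fitted multi-point dose-response curves; mean of triplicate ± RSD.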

MCF7 [6] = assay: Cytotoxicity against human MCF7 cells assessed as reduction in cell viability at 100 uM after 24 to 72 hrs by MTT assay; format: functional, cell-based; in short: as §1
MCF7 [7] = assay: Cytotoxicity against human MCF7 cells assessed as active metabolizing cells at 250 uM after 48 hrs by MTT assay relative to control; format: functional; in short: as §1
MCF7 [8] = assay: Cytotoxicity against human MCF7 cells assessed as active metabolizing cells at 100 uM after 48 hrs by MTT assay relative to control; format: functional; in short: as §1
MCF7 [9] = assay: Cytotoxicity against human MCF7 cells assessed as reduction in cell viability after 72 hrs by MTT assay; format: functional, cell-based; in short: as §1
MCF7 [10] = assay: Cytotoxicity against human MCF7 cells assessed as cell metabolic activity at 250 uM after 24 hrs by MTT assay relative to control; format: functional; in short: as §1

inhibition at 1 µM (Aromatase [3]) | IC50 (Aromatase [5]) | SMILES | Activity (MCF7 [1]) | Activity (MCF7 [2]) | Activity (MCF7 [4]) | also measured
83.2% | 490 nM | Cc1ccc(S(=O)(=O)Nc2ccc3cc[nH]c3c2)cc1 | 40 - 45% | 35 - 40% | 45% | Activity (MCF7 [7]): 22.08%; Activity (MCF7 [8]): 20.78%; inhibition (MCF7 [9]): Dose-dependent effect; Activity (MCF7 [10]): 36.63%
12.8% |  | Cc1ccc(S(=O)(=O)Nc2ccc3[nH]ccc3c2)cc1[N+](=O)[O-] |  |  |  | 
129% | 160 nM | O=S(=O)(Cc1ccccc1)Nc1ccc2[nH]ccc2c1 | 40 - 45% | 35 - 40% | 45% | Activity (MCF7 [7]): 20.08%; Activity (MCF7 [8]): 19.53%; inhibition (MCF7 [9]): Dose-dependent effect; Activity (MCF7 [10]): 38.62%
18.6% |  | O=[N+]([O-])c1cccc(S(=O)(=O)Nc2ccc3cc[nH]c3c2)c1 |  |  |  | 
20.7% |  | O=S(=O)(NCc1ccc2[nH]ccc2c1)c1ccccc1 |  |  |  | 
33.4% |  | Cc1ccc(S(=O)(=O)NCc2ccc3[nH]ccc3c2)cc1 |  |  |  | 
30.6% |  | Cc1ccc(S(=O)(=O)NCCc2c[nH]c3ccccc23)cc1[N+](=O)[O-] |  |  |  | 

More lines, now with the values behind:

SMILES | inhibition at 1 µM (Aromatase [3]) | IC50 (Aromatase [5]) | Activity (MCF7 [1]) | Activity (MCF7 [2]) | Activity (MCF7 [4]) | also measured
O=S(=O)(Cc1ccccc1)NCCc1c[nH]c2ccccc12 | 75.2% | 750 nM | 40 - 45% | 35 - 40% | 45% | inhibition (MCF7 [6]): Active
O=S(=O)(Cc1ccccc1)NCc1ccc2[nH]ccc2c1 | 16.4% |  |  |  |  | 
O=S(=O)(NCCc1c[nH]c2ccccc12)c1ccccc1 | 110% | 200 nM | 40 - 45% | 35 - 40% | 45% | inhibition (MCF7 [6]): Active
N#Cc1ccc(S(=O)(=O)NCCc2c[nH]c3ccccc23)c(Cl)c1 | 19.7% |  |  |  |  | 
O=S(=O)(Cc1ccccc1)Nc1ccc2cc[nH]c2c1 | 15.3% |  |  |  |  | 
Cc1ccc(S(=O)(=O)NCCc2c[nH]c3ccccc23)cc1 | 43.5% |  |  |  |  | 
